Legend:
Format in all cases: cell-based
HeLa = assay: Cytotoxicity against human HeLa cells at 1 to 10 uM after 24 hrs by MTS assay
Summary of the method: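 HeLa cells at ~80% confluence, uninfected, exposed to 1–100 μM PPMO or water (mock) in serum-free DMEM-F-12 (1:1) for 24 h. MTS reagent was added for 4 h and absorbance read at 492 nm. Viability was expressed as percent of water-treated cells (set to 100%), averaged over 12 wells.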

Vero = assay: Cytotoxicity against African green monkey Vero cells at 10 uM after 24 hrs by MTS assay; conditions: chlorocebus sabaeus
SK-N-MC = assay: Cytotoxicity against human SK-N-MC cell at 10 uM after 24 hrs by MTS assay

Measured: Activity

Cc1cn([C@H]2CN(P(=O)(OC[C@@H]3CN(P(=O)(OC[C@@H]4CN(P(=O)(OC[C@@H]5CN(P(=O)(OC[C@@H]6CN(P(=O)(OC[C@@H]7CN(P(=O)(OC[C@@H]8CN(P(=O)(OC[C@@H]9CNC[C@H](n%10cnc%11c(=O)[nH]c(N)nc%11%10)O9)N(C)C)C[C@H](n9cnc%10c(N)ncnc%109)O8)N(C)C)C[C@H](n8cnc9c(=O)[nH]c(N)nc98)O7)N(C)C)C[C@H](n7cnc8c(N)ncnc87)O6)N(C)C)C[C@H](n6ccc(N)nc6=O)O5)N(C)C)C[C@H](n5ccc(N)nc5=O)O4)N(C)C)C[C@H](n4cnc5c(N)ncnc54)O3)N(C)C)C[C@@H](COP(=O)(N(C)C)N3C[C@@H](COP(=O)(N(C)C)N4C[C@@H](COP(=O)(N(C)C)N5C[C@@H](COP(=O)(N(C)C)N6C[C@@H](COP(=O)(N(C)C)N7C[C@@H](COP(=O)(N(C)C)N8C[C@@H](COP(=O)(N(C)C)N9C[C@@H](COP(=O)(N(C)C)N%10C[C@@H](COP(=O)(N(C)C)N%11C[C@@H](COP(=O)(N(C)C)N%12C[C@@H](COP(=O)(N(C)C)N%13C[C@@H](COP(=O)(N(C)C)N%14C[C@@H](COP(=O)(N(C)C)N%15C[C@@H](COP(=O)(N(C)C)N%16CCN(C(=O)[C@H](CS)NC(=O)[C@H](Cc%17ccccc%17)NC(=O)[C@H](Cc%17ccccc%17)NC(=O)[C@H](CCCNC(=N)N)NC(=O)[C@H](CCCNC(=N)N)NC(=O)[C@H](CCCNC(=N)N)NC(=O)[C@H](CCCNC(=N)N)NC(=O)[C@H](CCCNC(=N)N)NC(=O)[C@H](CCCNC(=N)N)NC(=O)[C@H](CCCNC(=N)N)NC(=O)[C@H](CCCNC(=N)N)NC(=O)[C@@H](N)CCCNC(=N)N)CC%16)O[C@@H](n%16ccc(N)nc%16=O)C%15)O[C@@H](n%15cnc%16c(N)ncnc%16%15)C%14)O[C@@H](n%14cnc%15c(N)ncnc%15%14)C%13)O[C@@H](n%13cnc%14c(N)ncnc%14%13)C%12)O[C@@H](n%12cnc%13c(=O)[nH]c(N)nc%13%12)C%11)O[C@@H](n%11cnc%12c(=O)[nH]c(N)nc%12%11)C%10)O[C@@H](n%10cc(C)c(=O)[nH]c%10=O)C9)O[C@@H](n9cnc%10c(N)ncnc%109)C8)O[C@@H](n8ccc(N)nc8=O)C7)O[C@@H](n7cnc8c(N)ncnc87)C6)O[C@@H](n6cc(C)c(=O)[nH]c6=O)C5)O[C@@H](n5cnc6c(N)ncnc65)C4)O[C@@H](n4cnc5c(=O)[nH]c(N)nc54)C3)O2)c(=O)[nH]c1=O (stereo partly drawn)
Non-toxic: all assays above
